STAT1 blocker = STAT1 signaling inhibitors, primary screen, cell-based, HTS, luciferase reporter; NIH 3T3 STAT1-luciferase reporter, IFN-gamma, luminescence; inhibition, % at 5.5 µM; 0.35% of 200,000 active; AID 920, 2007;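 active means inhibition above a set limit, the mean inhibition across all tested compounds plus 3 SD, cut at about 34% in these data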;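 further: 0% = IFN-gamma with DMSO and 100% = IFN-gamma with 300 µM nifuroxazide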
STAT3 act = IL-6 driven STAT3 reporter potentiators, primary screen, U3A cells, luciferase, luminescence, MLSCN library. IL-6 STAT3-luciferase reporter; 100% = signal with IL-6 EC80 alone. activation (% of control), % at 5.6 µM. 0.91% of 190,000 active. AID 871, 2007;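 active means activation above the screen-wide mean of compound activation plus 3 SD, cut at about 130% in these data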;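 further: 0% = background luminescence of wells with medium and substrate only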
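Material: human STAT1-deficient U3A cells with stable STAT3-luciferase reporter / Probe or stimulus: IL-6 stimulus at 33 ng/mL final / Schedule: 1 h compound pre-exposure, 6 h IL-6 stimulation, 37 °C / Technique: luminescence / Read-out basis: percent of IL-6-only median luminescence / Control set: IL-6-only high control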
APP 5'UTR act = activators of APP 5'UTR luciferase reporter, primary screen, SH-SY5Y cells; SH-SY5Y APP 5'UTR luciferase reporter, luminescence; zero percent = DMSO vehicle wells; activation, % at 2 µM; 1% of 190,000 active; AID 1276, 2008;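 active means activation above a set limit, based on mean plus 3 SD of controls, cut at about 140% in these data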
STAT1 activator = STAT1 signaling activators, primary screen, cell-based, HTS, luciferase reporter; AID 932, 2007; NIH 3T3 STAT1-luciferase reporter, IFN-gamma, luminescence; 100% = IFN-gamma alone, no compound; 2.6% of 200,000 active; activation (% of control), % at 5.5 µM;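 active means activation above the screen-wide mean activation plus 3 SD, cut at about 130% in these data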;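 further: raw ratio to IFN-gamma control signal so 100% means no change and 0% no light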
NF-kB neuron act = activators of NF-kB expression in neurons, primary screen, cell-based, HTS; human neuronal cells, NF-kB reporter expression; active compounds read high; fold change at 12.5 µM; 1.6% of 190,000 active; AID 1239, 2008; in the data active means fold change above about 3.3
STAT3 inh-1 = IL-6 driven STAT3 reporter inhibitors, primary screen, U3A cells, luciferase, luminescence, MLSCN library; inhibition, % at 5.5 µM; 0.89% of 190,000 active; IL-6 STAT3-luciferase reporter; host cell line lacks STAT1;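 active means inhibition above the mean inhibition across all screened compounds plus 3 SD, cut at about 44% in these data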;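 further: 0% = DMSO only wells and 100% = 100 µM nifuroxazide control wells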
STAT3 inh-2 = STAT3 reporter inhibitors, retest of hits, confirmation, U3A cells, luciferase, luminescence; AID 1265, 2008; 45% of 1,200 active; inhibition, % at 5.7 µM; shares compounds with STAT3 inh-1; IL-6 STAT3 luciferase reporter; cell line lacks STAT1;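 active means inhibition above the hit cutoff computed for the primary STAT3 screen, cut at about 44% in these data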;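 further: 0% = IL-6 plus DMSO and 100% = IL-6 plus nifuroxazide control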
NFkB inh STAT3ct = NF-kB reporter inhibitors in human cells, confirmation, counter-screen for STAT3 inhibitor project, cell-based, HEK293T, luciferase, TNF-alpha stimulus | shares compounds with STAT3 inh-1 | TNF-alpha induced | inhibition, % at 5.7 µM | 36% of 1,200 active;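 active means inhibition above the mean of solvent-only control wells plus 3 SD, cutoff set per campaign, cut at about 13% in these data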;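 further: 0% = TNF-alpha with DMSO and 100% = TNF-alpha with MG high control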
STAT1 inh STAT3c = STAT1 reporter inhibitors, IFN-gamma induced, confirmation, counter-screen for STAT3 inhibitor project, cell-based, NIH 3T3, luciferase luminescence. inhibition, % at 5.7 µM. 27% of 1,200 active. NIH 3T3 STAT1-luciferase reporter. shares compounds with STAT3 inh-1;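 active means inhibition above the mean plus 3 SD of solvent-only control wells, limit set per screening run, cut at about 16% in these data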;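 further: 0% = DMSO with IFN-gamma and 100% = nifuroxazide control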
* hit, by the source's call; . = not tested or not shown; ! = not confirmed by another sample. Shown are actives, neighbours in structure and some others; about 4.9% of the full set was active somewhere.

SMILES	STAT1 blocker	STAT3 act	APP 5'UTR act	STAT1 activator	NF-kB neuron act	STAT3 inh-1	STAT3 inh-2	NFkB inh STAT3ct	STAT1 inh STAT3c
CCC(=O)Nc1cc2nn(-c3ccc(C)cc3)nc2cc1C	-5.7	36.4	115.7	105.2	0.7	82.1*	51.3*	14.3*	-106.7
COc1cccc2cc(-c3nnc(-c4ccccc4)o3)c(=O)oc12	-21.9	63.8	137.7*	120.4	1.86	46.2*	31.3	3.3	-66.8
CCOC(=O)c1cn2cccnc2n1	3.3	98.3	-2.3	96.9	0.92	7.8	.	.	.
COCCNC(=O)COc1ccc(Br)cc1Cl	0.7	98.5	-0.2	99.3	1.13	3.4	.	.	.
CCOc1ccc(/C=N/NC(=O)c2[nH]ncc2Br)c(O)c1	-18.9	61.0	24.0	115.8	4.4*	48.4*	18.5	-15.3	-76.6
Cc1cnc(CNC(=O)c2ccc(OC3CCN(C(=O)C4CC4)CC3)cc2)cn1	-3.1	103.1	-0.7	102.0	1.31	8.2	.	.	.
COc1cccc(C(=O)/C=C/Nc2cccc(O)c2)c1	19.9	14.9	148.1*	87.0	12.1*	102.1*	95.5*	13.8*	22.5*
COc1cccc(CC(=O)n2nc(N)c3cc4ccc(OC)cc4nc32)c1	1.4	67.7	-12.7	98.8	1.24	45.8*	36.5	-14.3	8.1
Cc1ccnc(NC(=O)c2ccc3c(c2)OCO3)c1	24.3	51.2	206.1*	76.0	4.2*	59.2*	22.2	-13.7	-29.0
CCCn1c(/C=C/c2ccccc2)nc2ccccc21	-49.9	111.7	122.6	144.5*	5.57*	-9.4	.	.	.
CCCC(C)NC(=O)Cc1ccccc1[N+](=O)[O-] (centres undefined)	4.0	126.0	11.2	95.8	1.05	-29.8	.	.	.
CNS(=O)(=O)c1cccc(C(=O)OCC(=O)Nc2ccc(-c3nc4ccc(C)cc4s3)cc2)c1	28.0	46.0	167.1*	73.1	1.02	68.3*	32.5	-13.4	-79.2
CCOc1ncccc1C(=O)OCC(=O)Nc1ccc(-c2nc3ccc(C)cc3s2)cc1	-18.6	39.0	163.9*	116.8	3.45*	72.1*	45.6*	-20.5	-24.7
O=C(CCc1ccc(S(=O)(=O)NCc2ccccc2)cc1)NCc1cccnc1	5.5	91.0	-2.3	95.1	0.99	8.5	.	.	.
c1ccc(-c2cn3c4c(sc3n2)CCCC4)cc1	26.8	33.4	87.8	75.4	1.61	82.4*	58.7*	49.9*	11.7
CCCC(=O)N1CCN(c2ccc(NC(=O)c3cc4ccccc4o3)cc2Cl)CC1	11.7	60.1	6.6	89.1	0.34	50.3*	43.2	2.6	-2.5
Cc1cc(NC(=O)c2cccc(COc3ccc(Br)cc3)c2)no1	15.4	63.2	113.2	86.2	2.66	49.2*	19.0	40.7*	-15.2
CC(C)C(NC(=O)c1ccco1)C(=O)OCC(=O)Nc1ccc(C(N)=O)cc1 (centres undefined)	-0.5	92.2	-17.0	99.1	1.12	15.5	.	.	.
O=C(Nc1ccc(NC(=O)c2ccco2)nc1)c1ccco1	-0.7	57.4	164.2*	98.7	4.03*	53.5*	5.0	-21.8	-62.2
CC[n+]1c(/C=C2\Sc3ccccc3N2C)ccc2cccc(C)c21	9.4	32.8	-51.9	91.0	0.1	84.5*	80.2*	31.1*	8.3
Cc1cc(CN(C)C(=O)c2cc(COc3ccc4ncccc4c3)on2)on1	21.2	54.7	1.4	79.9	0.9	57.6*	56.2*	19.5*	19.4*
CCOc1ccc2nc(SCC(=O)NCc3ccc(OC)c(OC)c3)[nH]c2c1	-0.3	103.5	33.8	100.1	1.09	0.8	.	.	.
Cc1c(NC(=O)C2CCCCC2)cc(C(=O)N2CCOCC2)cc1[N+](=O)[O-]	3.2	100.9	0.5	95.9	1.31	2.5	.	.	.
CCCCCOc1ccc(Br)cc1CSC(=N)N	33.1	60.6	-62.8	70.4	1.11	49.0*	63.5*	23.2*	21.1*
CC(=O)c1c(C)[nH]c(C(=O)CSc2nc3ccccc3n2C)c1C	12.5	62.2	2.7	88.7	0.87	50.3*	41.5	-1.3	8.0
SMILES	STAT1 blocker	STAT3 act	APP 5'UTR act	STAT1 activator	NF-kB neuron act	STAT3 inh-1	STAT3 inh-2	NFkB inh STAT3ct	STAT1 inh STAT3c
c1ccc(-c2c3ccccc3nc3[nH]c4ccccc4c23)cc1	5.4	103.3	0.6	95.1	0.94	-6.8	.	.	.
O=C1NC(=O)/C(=C\c2ccc(OCc3cccc(C(=O)O)c3)c(Cl)c2)N1	71.1*	41.8	78.7	33.3	1.09	73.3*	.	.	.
O=C(Nc1ccc(N2CCN(C(=O)c3ccco3)CC2)c(Cl)c1)c1cc2ccccc2o1	9.3	62.4	75.0	99.8	0.29	47.8*	47.8*	10.8	3.9
CN(c1ccccc1)C(c1ccc(F)cc1)c1nnnn1C1CCCC1 (centres undefined)	-1.6	105.1	-2.8	101.5	0.82	-0.3	.	.	.
CCOc1ccc(Nc2ncnc3c2cnn3-c2ccccc2)cc1	-9.6	91.0	20.9	109.9	1.03	11.2	.	.	.
CCOC(=O)CSc1nc2cc(C)cc(C)c2cc1C#N	-21.5	87.1	94.1	119.5	1.85	15.8	.	.	.
CNc1nc2c(c(=O)n(C)c(=O)n2C)n1Cc1ccccc1	16.0	59.4	2.8	85.4	0.82	54.9*	34.4	13.3*	18.1*
Cc1nccc2oc(=O)c(NC(=O)c3ccc(Cl)cc3)cc12	-5.1	82.1	-21.5	103.7	2.11	23.6	.	.	.
CCN(CC)S(=O)(=O)c1ccc(NC(=O)COC(=O)c2ccc(-n3nc(C)cc3C)cc2)cc1	-0.9	98.8	-8.6	96.9	1.28	1.5	.	.	.
COc1ccc(-c2cc(C(=O)Nc3cc(C)n(Cc4ccc(Cl)cc4)n3)no2)cc1OC	12.9	37.6	-6.4	88.3	0.71	73.8*	71.2*	28.8*	1.7
CCN(CC)C(=O)C1CCN(S(=O)(=O)c2ccc3oc4ccccc4c3c2)CC1	12.9	68.4	2.4	88.2	1.12	44.7*	33.0	5.0	10.7
Cc1nn(-c2ccccc2)c(Cl)c1/C=N/NC(=O)c1ccccc1NS(=O)(=O)c1cccs1	0.8	103.8	-34.0	99.3	1.03	-4.4	.	.	.
C=CC#CC1(O)CC(C)N(C)CC1C (centres undefined)	-3.9	102.6	0.3	103.9	1.26	5.5	.	.	.
